Bioassay records from PubChem BioAssay.
TRPC4 inh = blocks the mouse TRPC4 cation channel. HEK293 TRPC4beta/mu-opioid, DAMGO-evoked Fluo4 calcium flux; active compounds read low. hit rate 0.39% among 300,000. AID 2247. B-score at 10 µM. Q9QUQ5;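 active = B-score over 3 SD under the library average, no early fluorescence shift, positive overall ratio signal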
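Material: HEK293 cells with stable TRPC4beta plus mu-opioid receptor expression / Probe or stimulus: DAMGO in two steps, submaximal then maximal / Compound: single concentration per test compound / Technique: kinetic Fluo4 fluorescence imaging of calcium influx / Read-out: per-well B score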
TRPC6 inh = inhibitors of mouse TRPC6 channel; AID 2553; B-score at 10 µM; HEK293-TRPC6, membrane potential dye, ACh-evoked depolarization; active compounds read low; hit rate 1.1% among 310,000; Q61143;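 active = B-score under library mean minus 3 SD, initial fluorescence not abnormally high, positive integrated signal ratio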;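 also: B-score derived from integrated fluorescence ratio over the kinetic read; more negative B-score means stronger inhibition of depolarization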
TRPC6 act = mouse TRPC6 channel activation; hit rate 0.13% among 310,000; Q61143; AID 2550; HEK293-TRPC6 membrane potential dye fluorescence; active compounds read high; B-score at 10 µM;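 active = B-score of the integrated fluorescence ratio above library mean plus 3 SD, and starting fluorescence ratio within library mean plus 5 SD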;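 also: higher score means more depolarization so channel activation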
TRPC4 act = opens the mouse TRPC4 cation channel; HEK293 TRPC4beta/mu-opioid, Fluo4 calcium fluorescence; active compounds read high; Q9QUQ5; hit rate 0.49% among 310,000; B-score at 10 µM;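 active = B-score above 5 SD of library B-scores, and initial fluorescence ratio not above library mean plus 5 SD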;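 also: positive B-score marks a calcium rise read as TRPC4 activation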
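system = HEK293 cells stably co-expressing mouse TRPC4beta and mu-opioid receptor | schedule = Fluo4 dye loading 45 min at room temperature, 110 s recording | measure = B-scored integrated calcium fluorescence ratio | signal = Fluo4 calcium-sensitive dye fluorescence, kinetic, 1 Hz baseline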
TRPC4 PAM = allosterically enhances the mouse TRPC4 cation channel | HEK293 TRPC4beta/mu-opioid, DAMGO EC20, Fluo-4 Ca2+ flux; active compounds read high | B-score at 10 µM | hit rate 0.42% among 310,000 | AID 2227;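 active = B-score of calcium response area above 5 SD of library B-scores, with initial fluorescence ratio within 5 SD of library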;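 also: B-score of integrated fluorescence ratio over time as area under calcium response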
* hit, by the source's call; i = inactive. Sampled rows, rich in hits. Any-hit rate of the full collection: about 2.3%.

SMILES	TRPC4 inh	TRPC6 inh	TRPC6 act	TRPC4 act	TRPC4 PAM
O=C(CS(=O)(=O)c1ccc(F)cc1)NCCS(=O)(=O)c1ccccc1	i	i	i	i	i
CCn1c(=Nc2ccc(N3CCOCC3)cc2)ccc2ccccc21	i	i	i	i	i
CNS(=O)(=O)c1cc(NC(=O)CCNC(=O)c2ccco2)ccc1C	i	i	i	i	i
Cc1cccc(NC(=O)CN2CCN(C(=O)C3CCCO3)CC2)c1C (stereo not drawn)	i	i	i	i	i
O=C(O)CCC(=O)Nc1ccc(Br)cc1C(=O)c1ccc(Cl)cc1	i	i	i	i	i
O=C(Nc1cc2c(cc1C(=O)O)OCCCO2)c1ccc(F)cc1F	i	i	i	i	i
Cc1nn(C)cc1/C=N/NC(=O)C(C)(C)Oc1ccc(Cl)cc1	i	i	i	i	11*
CCN(CC)CCn1c2c(c(SCC(=O)Nc3ccccc3Cl)nc1=O)CCC2	i	i	i	i	i
CCC(C)(C)NC(=O)CN(C(=O)C(=O)Nc1ccc2c(c1)OCCO2)C1CC1	i	i	i	i	i
O=C(CCc1ccccc1)NNC(=S)NC(=O)c1ccccc1	i	i	i	150*	i
Cc1csc2c(N3CCN(C(=S)Nc4ccc(C(F)(F)F)cc4)CC3)ncnc12	i	i	i	145*	i
COc1ccccc1NC(=O)C1(c2ccccc2)CCCC1	i	i	i	i	13*
Cc1ccc(C(C(=O)NC(C)(C)C)N(C(=O)CCC(=O)Nc2ccccn2)c2ccccc2F)cc1 (stereo not drawn)	-8*	i	i	i	i
CCOc1ccc(NC(=O)c2c[nH]n3c(=O)cc(C4CCN(C(=O)OC(C)(C)C)CC4)nc23)cc1	-7*	i	i	i	i
O=C(CC1C(=O)NCCN1CC1CCCCC1)NCCc1ccc(F)cc1 (stereo not drawn)	i	i	i	51*	i
Cc1ncc(CSc2nc3ccccc3[nH]2)c(N)n1	i	i	i	i	i
CC(C)NC(=O)c1cc2ccccc2o1	i	i	i	i	i
Cc1ccc(CNC(=O)CCCc2cn(C)c3ccccc23)cc1	i	i	i	i	i
CC(=O)C1=C(c2ccccc2)NC(=S)NC1c1cc(Cl)c(OC(C)C)c(Cl)c1 (stereo not drawn)	i	i	i	i	12*
CN(Cc1ccccc1)CC1CCCN(CCc2ccccc2F)C1 (stereo not drawn)	i	i	i	i	i
Fc1ccc(C2CCNCC2COc2ccc3c(c2)OCO3)cc1 (stereo not drawn)	i	i	i	102*	i
CCc1cc2c(CN3CCN(C)CC3)cc(=O)oc2cc1O	i	i	i	51*	i
Cc1cccc(OCCCCCn2ccnc2)c1	i	i	i	i	14*
Cc1cccc(Nc2nc(N)c([N+](=O)[O-])c(NCc3ccco3)n2)c1	i	i	i	i	10*
COC(=O)NNC(=S)Nc1ccc(Br)cc1	i	i	i	i	i
SMILES	TRPC4 inh	TRPC6 inh	TRPC6 act	TRPC4 act	TRPC4 PAM
COc1ccc(C(=O)C2CCCN(C(=O)CCc3scnc3C)C2)c(C)c1 (stereo not drawn)	i	i	i	i	i
Cc1cccc(NC(=S)NC(C)CCc2ccccc2)c1 (stereo not drawn)	i	i	i	i	i
O=c1[nH]cnc2sc3c(c12)CCN(Cc1ccccc1)C3	i	i	i	i	i
O=C(NCC1CCCO1)C1CCCN(S(=O)(=O)c2ccc(Cl)cc2)C1 (stereo not drawn)	i	i	i	i	i
Cc1cccc(NC(=O)C2Cc3ccccc3O/C2=N\O)c1 (stereo not drawn)	i	i	i	i	i
Cc1ccc(S(=O)(=O)NCc2ccc(C(=O)NCCN(Cc3ccccc3)C(C)C)cc2)cc1	i	i	i	i	i
CCn1c(=O)c2cc(C(=O)N(C)c3cc(C)ccc3OC)sc2c2ccccc21	-6*	i	i	i	i
COc1ccc(CC(=O)Nc2cc(Cl)ccc2C(=O)O)cc1	i	i	i	i	i
O=C(Nc1nnc(-c2ccc(F)cc2)o1)c1cccc([N+](=O)[O-])c1	-6*	i	i	126*	i
CN(CCc1ccccn1)c1ccc([N+](=O)[O-])cn1	i	i	i	189*	i
CSc1ncccc1C(=O)NC1CCCc2c1cnn2-c1ccc(C)c(C)c1 (stereo not drawn)	i	i	i	i	i
Cc1ccc(NC(=O)NC(=O)CN2C(=O)NC3(CCCCCCC3)C2=O)c(C)c1	i	-5.6*	i	i	i
Cc1[nH]n(-c2ccccc2)c(=O)c1N=Nc1ccc2c(c1)OCCO2	i	i	i	i	i
CCC(CC)c1nnc(NC(=O)C2CC(=O)N(C3CCCC3)C2)s1 (stereo not drawn)	i	i	i	i	i
Cc1nn(-c2ccc([N+](=O)[O-])cc2)c2c1C(c1ccc(OC(F)F)cc1)N1C(=N2)C(=O)Nc2ccccc21 (stereo not drawn)	i	i	i	i	i
CCOC(=O)C1(Cc2cccc(F)c2)CCN(Cc2cnn(CC)c2C)CC1	i	i	i	143*	i
CCCCc1cc(O)c(CCCC)c(O)c1	i	i	i	65*	11*
CCc1ccccc1OCCCCCNCCO	i	i	i	i	11*
CCN1CCN(c2ccc(S(=O)(=O)N3CCCCC3)cc2NC(=O)CC(C)c2ccccc2)CC1 (stereo not drawn)	i	i	i	118*	i
Fc1ccc(CN2CCC(Cc3ccccc3)CC2)cc1F	-6*	i	i	i	i
COc1ccc(C(=O)C2CCCN(Cc3cn[nH]c3-c3ccc(F)cc3)C2)cc1OC (stereo not drawn)	i	i	i	44*	i
COc1cc(C)c(NC(=O)Cc2ccsc2)cc1OC	i	i	i	i	i
Cc1nn(C)c(Cl)c1CN1CCCC(CCC(=O)NCc2ccccc2F)C1 (stereo not drawn)	i	i	i	i	i
Cc1ccc(F)cc1NC(=O)CN1C(=O)NC2(CCCc3ccccc32)C1=O (stereo not drawn)	i	i	i	i	i
O=C(CSc1ccccc1Cl)N1CCOCC1	i	i	i	i	i
CCOC(=O)C1(CCOc2ccccc2)CCN(Cc2ccccc2O)CC1	i	i	i	i	i
COc1cc2cc(C(N)=O)c(N)nc2cc1OC	i	i	i	i	13*
Cc1ncc(CN2CCCC(C(=O)Nc3ccc(-n4ccnc4C)cc3)C2)cn1 (stereo not drawn)	i	i	i	i	i
